The nature of the data set: Toxicity liver stage against HepG2, at 10uM. More on the design: test concentration 10 uM, cell line HepG2-A16-CD81EGFP. It is filed as cell-based. To be noted: human, HepG2-A16-CD81EGFP cells; read-out: INHIBITION
Put shortly: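 Uninfected HepG2-A16-CD81EGFP cells, 3 × 10^3 per well, 1536-well, plated on prespotted compound at 10 μM final, parasite-free screening media added to match infected plates; puromycin 10 μM positive, DMSO 0.5% negative; run in parallel with 48 h PbLuc assay at 37 °C, 5% CO2; viability by CellTiter-Glo luminescence, normalized to controls.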
For the molecule `O=C(c1cccnc1)N1CCc2c(COCC3CC3)cncc2C1`, the cytotoxicity at 10 µM was -77.2%.

`C1CC(c2noc(C3CC3)n2)N(Cc2nnc(C3CC3)o2)C1` (stereo not drawn): the cytotoxicity at 10 µM was -5.83%. On to `Cc1ccc(-c2nc(CN3CCOC(Cn4cccn4)C3)cs2)o1` (stereo not drawn), for which the cytotoxicity at 10 µM is -8.86%.

On to `Cn1cc(Br)c(=O)c(NS(=O)(=O)c2ccc(Cl)cc2)c1`, for which the cytotoxicity at 10 µM is -5.28%. In the case of `Cn1cc(C(=O)NCc2cn3c(n2)CN(Cc2ccncc2)CC3)cn1`, the cytotoxicity at 10 µM turned out to be 5.71%. Take `CCc1noc(CCCC(=O)Nc2cc(C(F)(F)F)c[nH]c2=O)n1`: the cytotoxicity at 10 µM was -4.84%. For `FC(F)(F)c1ccnc(N2CCCN(C3CCOCC3)CC2)c1` the value was -7.49%. On to `O=c1c2cccnc2cnn1CC(O)c1cccc(C(F)(F)F)c1` (stereo not drawn), for which the cytotoxicity at 10 µM was -3.67%. Consider `O=C1COC2(CCN(Cc3ccncc3)CC2)CN1CC1CC1`, for which the cytotoxicity at 10 µM is -3.84%.

Turning to `Cc1ccc(CN2CC[C@@H]3[C@@H](CO[C@H]3CN(C)C)C2)o1`, the cytotoxicity at 10 µM is -130%. Turning to `CC(C)c1n[nH]c(C2CN(C(=O)c3cc(C(N)=O)cs3)CCO2)n1` (stereo not drawn), the cytotoxicity at 10 µM stood at 1.17%. Consider `CCc1nc(C2CCCN(C(=O)c3ccc4c(c3)nnn4C)C2)no1` (stereo not drawn), for which the cytotoxicity at 10 µM was -3.3%. Regarding `CCc1[nH]c2ccc(CNC(=O)Cc3c(C)nc(N)nc3C)cc2c1C`, the cytotoxicity at 10 µM was found to be 2.02%. Turning to `COc1cc(N2C[C@@H]3COC[C@]3(COCc3ccncc3)C2)ncn1`, the cytotoxicity at 10 µM is -72.4%. In the case of `CC(C)NC(=O)NCCCOC1CCOCC1`, the cytotoxicity at 10 µM was -17%. For `O=C(C1CCCC1)N1C[C@@H](c2ccsc2)[C@@H]2CN(C3CCCC3)CC[C@@H]21` the value was 4.79%; for `CSc1cc2c(cc1NC(=O)NCc1ccco1)OCCO2`, -5.08%.

Turning to `COc1ccsc1C(=O)NC1CCN(c2cccc(F)c2)CC1`, the cytotoxicity at 10 µM turned out to be 18.3%. For the molecule `Cc1nc(C)n(CC2CCCN(CC(=O)NC3CCOCC3)C2)n1` (stereo not drawn), the cytotoxicity at 10 µM was -11.8%.

With `COc1c(C2CCCN2C(=O)c2c[nH]c3ncccc23)c(C)nn1C` (stereo not drawn), the cytotoxicity at 10 µM was -6.49%. For `Cc1cc(C)n(C(=O)Cn2nc(C)c(I)c2C)n1` the value was -6.52%. In the case of `CN(CC1CCN(CCO)CC1)CC(O)c1ccc(F)c(F)c1` (stereo not drawn), the cytotoxicity at 10 µM is -51.5%.

As to `CN(CC(=O)N1CC(C)(C)[C@](O)(C2CC2)C1)Cc1cccnc1`, the cytotoxicity at 10 µM was -52%.

As for `Cc1nc2sccn2c1CNc1cc(C(=O)O)ccc1F`, the cytotoxicity at 10 µM turned out to be 4.59%. For `O=C(C1CCC1)N1CCn2c(COc3ncccn3)nnc2C1`, the cytotoxicity at 10 µM was 3.09%. Turning to `O=C(NC1CCC(O)CC1)c1cnc2c(cnn2C2CCCC2)c1` (stereo not drawn), the cytotoxicity at 10 µM was -3.79%.

`Cc1cc(C2CCCN(CCc3ccccn3)C2)n[nH]1` (stereo not drawn): the cytotoxicity at 10 µM was -10.4%. As to `CC(C)N1CCC(CC(=O)NC(C(=O)O)c2cccc(F)c2)CC1` (stereo not drawn), the cytotoxicity at 10 µM is -0.114%. Regarding `Fc1cccc(CCN(c2ccc3nnnn3n2)C2CC2)c1`, the cytotoxicity at 10 µM was 4.21%. As for `CC(C)C(C)N(C)C(=O)COc1ccccc1C#N` (stereo not drawn), the cytotoxicity at 10 µM is -3.28%. As to `CC(C)(C)C(=O)NCCn1ccc(-c2ccccn2)n1`, the cytotoxicity at 10 µM amounted to 6.47%.

Take `CC(C)COCCC(=O)NCc1cn2cc(Br)ccc2n1`: the cytotoxicity at 10 µM came out at 4.26%. Turning to `CN(C)CC(=O)N1CCCC1c1ccccn1` (stereo not drawn), the cytotoxicity at 10 µM came to 4.38%. For `COc1cccc(OC)c1-c1ccnc2cc(CC(=O)NC3CC3)nn12`, the cytotoxicity at 10 µM is -2.67%. In the case of `Brc1ccccc1-c1nnc(CNCCn2cccn2)o1`, the cytotoxicity at 10 µM was -24.5%. For `Cc1noc(C(C)Nc2ccc3oc(=O)[nH]c3c2)n1` (stereo not drawn) the value was -2.27%; for `CNC(=O)C1CN(Cc2c[nH]cn2)CCN(C2CCOCC2)C1` (stereo not drawn), -17%; for `Cc1cnn(CCNCC(O)COc2c(Cl)cccc2Cl)c1` (stereo not drawn), -5.4%.

`CN(C)C(=O)C1(c2cnccn2)CCCN1C(=O)Cc1ccccc1` (stereo not drawn): the cytotoxicity at 10 µM worked out at 0.225%. With `CC(C)CCNC(=O)c1ccc(-n2cnc3ccccc3c2=O)cc1`, the cytotoxicity at 10 µM was -6.17%. Regarding `c1ccc(C2CCCN2C2CCSCC2)nc1` (stereo not drawn), the cytotoxicity at 10 µM came out at 9.03%. For `Cc1cnn(CC2CCCN2C(=O)CCc2ccncc2)c1` (stereo not drawn), the cytotoxicity at 10 µM was -10.6%.

Turning to `CCCNC(=O)C(C)Nc1ccc(COCC)cc1` (stereo not drawn), the cytotoxicity at 10 µM was found to be 2.37%. Regarding `COCCCN(C)C(=O)c1nnn(-c2ccccc2Cl)c1C`, the cytotoxicity at 10 µM was found to be 9.38%. For the molecule `c1ccc(CN2CCc3nnc(CN4CCCCC4)n3CC2)nc1`, the cytotoxicity at 10 µM is 3.73%. Take `CCC(Nc1nc(C)nc2onc(C)c12)c1nc(C)c(C)s1` (stereo not drawn): the cytotoxicity at 10 µM was found to be 37.2%. Consider `CCN(Cc1cccc2c1OCO2)CC1CCCO1` (stereo not drawn), for which the cytotoxicity at 10 µM was found to be 3.18%. For the molecule `Clc1cc(CN2CCCC(Cn3cncn3)C2)c2ncccc2c1` (stereo not drawn), the cytotoxicity at 10 µM amounted to 6.64%.

As to `CCN(C)S(=O)(=O)NCC1CCN(Cc2ccccc2C)CC1`, the cytotoxicity at 10 µM is -4.93%.

As for `CC(=O)N1CCC(N2CCOC(CC3CCCCC3)C2)CC1` (stereo not drawn), the cytotoxicity at 10 µM worked out at 6.46%. `CC1CCN(S(=O)(=O)c2cccn(CC(=O)N3CCOCC3)c2=O)CC1`: the cytotoxicity at 10 µM was found to be 2.11%. On to `CC(C)c1nc2n(n1)CC(NCCc1cccs1)CC2` (stereo not drawn), for which the cytotoxicity at 10 µM was -5.71%.

As for `Cn1cc(-c2ccnc(NCC3CC3)n2)cn1`, the cytotoxicity at 10 µM was -134%. For `c1cc(-c2noc(-c3cc(C4CC4)[nH]n3)n2)cc(N2CCCCC2)n1`, the cytotoxicity at 10 µM amounted to 3.05%. For the molecule `c1ccc2oc(N3CCCC4(CCOC4)C3)nc2c1` (stereo not drawn), the cytotoxicity at 10 µM was -6.27%. On to `Cc1nc(C(=O)NS(=O)(=O)c2cccc(C#N)c2)cs1`, for which the cytotoxicity at 10 µM is -1.95%. On to `COCCNc1ccc(CC2CCCN(C3CCOCC3)C2)nn1` (stereo not drawn), for which the cytotoxicity at 10 µM worked out at 6.38%. As for `CCC(CO)N(Cc1ccc(F)cc1)Cc1c(C)nn(C)c1Cl` (stereo not drawn), the cytotoxicity at 10 µM was determined as 8.64%. Consider `Cn1ccc(C(=O)N2C[C@@H]3OCCN(c4ncccn4)[C@@H]3C2)n1`, for which the cytotoxicity at 10 µM was determined as 5.7%. For the molecule `CC(C)N(C)Cc1cnc2n1CCN(C(=O)c1cccs1)C2`, the cytotoxicity at 10 µM is -74.2%. Regarding `Cc1nn(C)cc1S(=O)(=O)N(CCc1ccccc1)Cc1ccn(C)n1`, the cytotoxicity at 10 µM stood at 1.43%. For `CSCC(C)(O)CNC(=O)c1cccc(Cl)c1Cl` (stereo not drawn) the value was 0.126%.

As to `Cc1nnc(SCC(=O)N2C[C@@H]3CC[C@H]2CN(c2ncccn2)C3)[nH]1`, the cytotoxicity at 10 µM was determined as 2.24%. Consider `O=C(NCCn1ccnc1)c1cncc(Br)c1`, for which the cytotoxicity at 10 µM is 17.7%. For `CC(OCC1CC1)C(=O)NCCC(=O)Nc1ccccn1` (stereo not drawn), the cytotoxicity at 10 µM was -5.72%. For `CC(=O)N1CC[C@H]2OCC[C@@]2(C(=O)NCc2ccco2)C1` the value was 0.253%; for `CN1CC(c2ccccc2)CC12CCN(C(=O)c1cccnc1)CC2` (stereo not drawn), 10.2%; for `Cc1cnn(CCCN2C(=O)CCc3ccccc32)c1`, 1.39%.

As for `Cc1ccc(CN2CC[C@H]3[C@H](CC(Cn4cccn4)N3C)C2)s1` (stereo partly drawn), the cytotoxicity at 10 µM stood at 6.66%. For `CCc1nnc2ccc(NCC3(O)CCOCC3)nn12` the value was -0.439%; for `Cc1ccc(NC2CCN(C(=O)Cc3ccc(C#N)cc3)CC2)nn1`, -6.83%; for `CC1CN(C)c2ccccc2CN1C(=O)c1ccncc1` (stereo not drawn), -23.4%. For `CC(C)n1nc(CN2CCCCC2)c2c1CN(C(=O)c1ccno1)C2` the value was 4.19%; for `CC(C)n1ccnc1C1CCCN(c2nc3ccccc3s2)C1` (stereo not drawn), 5.07%; for `O=C(c1ccc2c(c1)OCO2)N1CCCC(Nc2ccc(F)cc2)C1` (stereo not drawn), -5.05%. For `O=C(CC1CC1)N1C[C@@H]2CCN(c3cnccn3)C[C@@H]2C1` the value was 5.03%; for `O=C(Cn1[nH]c2ccccc2c1=O)N1CCCC(CC2CC2)(C(=O)O)C1` (stereo not drawn), 3.15%; for `O=C(c1ccc(COc2ccc(Cl)cc2)o1)N1N=CCC1(O)C(F)(F)F` (stereo not drawn), 30%. `Cc1n[nH]c(C2CN(C(=O)CCc3ccco3)CCO2)n1` (stereo not drawn): the cytotoxicity at 10 µM was -1.95%. For `Cc1nc(COC[C@]23COC[C@H]2CN(Cc2ccoc2)C3)cs1` the value was -19.2%; for `O=C(Cc1ccccc1Cl)N1CCCC(n2cncn2)C1` (stereo not drawn), -11.1%. On to `Cc1nn(C)c(C)c1-c1nc2cc(S(=O)(=O)N3CCCC3)ccc2n1C`, for which the cytotoxicity at 10 µM is -6.05%.

As to `CC(C)CS(=O)(=O)N1C[C@@H]2C[C@H](C(=O)N(C)C)[C@H](C1)O2`, the cytotoxicity at 10 µM amounted to 8.66%. `OC1(Cn2ccc3ncccc32)CCN(Cc2ccccc2F)CC1`: the cytotoxicity at 10 µM is -5.33%. Regarding `Cn1ccnc(Sc2ccccc2)c1=O`, the cytotoxicity at 10 µM worked out at 0.483%. For `Cc1cnn(CCNCc2ccc(C#N)cc2)c1` the value was -10.7%; for `CCOc1ncccc1C(=O)N1CCC(Nc2ccc(C)nn2)CC1`, -20.6%.

As to `CCn1cc2c(n1)C(COC)CN(C(=O)COc1ccccc1)C2` (stereo not drawn), the cytotoxicity at 10 µM was -2.88%. As to `Cc1cc(NCCO)nc(-c2ccccc2O)n1`, the cytotoxicity at 10 µM came out at 14.1%. In the case of `Cc1cccc(C2CCCCCN2C(=O)c2cn(CC(N)=O)nn2)c1` (stereo not drawn), the cytotoxicity at 10 µM stood at 1.51%. As for `Cc1ccc(Cl)cc1N1CCC(CNC(=O)CC(F)(F)F)C1` (stereo not drawn), the cytotoxicity at 10 µM was -9.7%. On to `CN(C)CC(=O)N1CCc2cccc(S(=O)(=O)N3CCOCC3)c2C1`, for which the cytotoxicity at 10 µM was 6.8%.

For the molecule `COC(=O)NCC(=O)NCC(C)(C)c1cccc(C(F)(F)F)c1`, the cytotoxicity at 10 µM is -3.36%. Consider `O=C(c1cscn1)N1CCC2(CCN(S(=O)(=O)c3ccccc3)C2)C1` (stereo not drawn), for which the cytotoxicity at 10 µM worked out at 11%. For `CCn1c(NCc2cccnc2)nc2c(C)nn(C)c2c1=O` the value was 5.17%.

As for `Cc1ccc(N(C)C2CCN(C(=O)CCc3ccco3)CC2)nn1`, the cytotoxicity at 10 µM was -7%. Take `c1cnnc(NCC2CN(CC3CCOCC3)CCO2)c1` (stereo not drawn): the cytotoxicity at 10 µM turned out to be 9.34%. With `CCC1CN(C)c2ccccc2CN1C(=O)Nc1cccc(F)c1` (stereo not drawn), the cytotoxicity at 10 µM is 5.9%.

The record behind these values is ChEMBL document CHEMBL4513216, “Probing the Open Global Health Chemical Diversity Library for Multistage-Active Starting Points for Next-Generation Antimalarials” (ACS Infect Dis, 2020).
